Measurements reported in ChEMBL document CHEMBL3286129, “Optimization of peptidomimetic boronates bearing a P3 bicyclic scaffold as proteasome inhibitors” (Eur J Med Chem, 2014).

What was measured:
Format in all cases: functional
[1] = system: NCI-H322M; assay: Growth inhibition of human NCI-H322M cells
[2] = Growth inhibition of human HCC2998 cells; settings: HCC 2998
[3] = system: HCT-116; assay: Growth inhibition of human HCT116 cells
[4] = Growth inhibition of human HCT15 cells
[5] = system: KM12; assay: Growth inhibition of human KM12 cells
[6] = system: SW-620; assay: Growth inhibition of human SW620 cells
[7] = system: SF-268; assay: Growth inhibition of human SF268 cells
[8] = Growth inhibition of human SF295 cells; settings: SF-295
[9] = system: SNB-19; assay: Growth inhibition of human SNB19 cells
[10] = system: U-251; assay: Growth inhibition of human U251 cells
[11] = system: M14; assay: Growth inhibition of human M14 cells
[12] = system: MDA-MB-435; assay: Growth inhibition of human MDA-MB-435 cells
[13] = system: SK-MEL-2; assay: Growth inhibition of human SK-MEL-2 cells
[14] = Growth inhibition of human UACC62 cells; settings: UACC-62
[15] = Growth inhibition of human OVCAR5 cells; settings: OVCAR-5
[16] = Growth inhibition of human OVCAR8 cells
[17] = system: SK-OV-3; assay: Growth inhibition of human SKOV3 cells
[18] = system: A498; assay: Growth inhibition of human A498 cells
[19] = system: CAKI-1; assay: Growth inhibition of human CAKI-1 cells
[20] = system: SN12C; assay: Growth inhibition of human SN12C cells
[21] = system: PC-3; assay: Growth inhibition of human PC3 cells
[22] = system: DU-145; assay: Growth inhibition of human DU145 cells
[23] = system: MDA-MB-231; assay: Growth inhibition of human MDA-MB-231 cells
[24] = Growth inhibition of human Hs 578T cells
[25] = system: T47D; assay: Growth inhibition of human T47D cells
[26] = system: MDA-MB-468; assay: Growth inhibition of human MDA-MB-468 cells
[27] = Cytotoxicity against human colon cancer cells assessed as cell growth at 10 uM relative to control; settings: Cancer cell lines, read-out: Activity
Procedure, shortened: (§1)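 Single-concentration screen against a panel of human cancer cell lines. Each value is the mean percent growth across the cell lines of that tumour subpanel.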

[28] = Cytotoxicity against human CNSC cells assessed as cell growth at 10 uM relative to control; settings: read-out: Activity; procedure, shortened: as §1
[29] = Cytotoxicity against human melanoma cells assessed as cell growth at 10 uM relative to control; settings: read-out: Activity; procedure, shortened: as §1
[30] = Cytotoxicity against human ovarian cancer cells assessed as cell growth at 10 uM relative to control; settings: Cancer cell lines, read-out: Activity; procedure, shortened: as §1
[31] = Cytotoxicity against human renal cancer cells assessed as cell growth at 10 uM relative to control; settings: Cancer cell lines, read-out: Activity; procedure, shortened: as §1
[32] = system: CCRF-CEM; assay: Growth inhibition of human CCRF-CEM cells
[33] = system: HL-60(TB); assay: Growth inhibition of human HL-60(TB) cells
[34] = system: K562; assay: Growth inhibition of human K562 cells
[35] = system: RPMI-8226; assay: Growth inhibition of human RPMI8226 cells
[36] = system: A549; assay: Growth inhibition of human A549/ATCC cells
[37] = system: NCI-H23; assay: Growth inhibition of human NCI-H23 cells
[38] = read-out: LC50 (the source's name)

CC(C)C[C@H](NC(=O)CCn1ccc2ccccc2c1=O)B(O)O
GI50 [1]: 76.8 µM
TGI [1]: > 100 µM
CC50 [1, 38]: > 100 µM
GI50 [2]: 6.08 µM
LC50 [2]: 66.4 µM
TGI [2]: 21.3 µM
GI50 [3]: 1.55 µM
LC50 [3]: > 100 µM
TGI [3]: 19.8 µM
GI50 ([4]; HCT-15): 9.57 µM
TGI ([4]; HCT-15): > 100 µM
CC50 ([4]; HCT-15, read-out: LC50 (the source's name)): > 100 µM
GI50 [5]: 7.51 µM
LC50 [5]: > 100 µM
TGI [5]: 29.8 µM
GI50 [6]: 3 µM
LC50 [6]: 93.4 µM
TGI [6]: 12 µM
GI50 [7]: 5.69 µM
LC50 [7]: > 100 µM
TGI [7]: 30.4 µM
GI50 [8]: 3.78 µM
LC50 [8]: 83.3 µM
TGI [8]: 19.6 µM
GI50 [9]: 8.02 µM
TGI [9]: > 100 µM
CC50 [9, 38]: > 100 µM
GI50 [10]: 4.23 µM
TGI [10]: > 100 µM
CC50 [10, 38]: > 100 µM
GI50 [11]: 4.23 µM
LC50 (concentration killing 50% of cells) [11]: > 100 µM
TGI [11]: > 100 µM
GI50 [12]: 1.27 µM
TGI [12]: 2.81 µM
CC50 [12, 38]: 6.24 µM
GI50 [13]: 3.58 µM
LC50 [13]: > 100 µM
TGI [13]: 32.5 µM
GI50 [14]: 4.29 µM
LC50 (concentration killing 50% of cells) [14]: > 100 µM
TGI [14]: 24.9 µM
GI50 [15]: 18.8 µM
LC50 [15]: > 100 µM
TGI [15]: > 100 µM
GI50 ([16]; OVCAR-8): 15.3 µM
TGI ([16]; OVCAR-8): > 100 µM
CC50 ([16]; OVCAR-8, read-out: LC50 (the source's name)): > 100 µM
GI50 [17]: 4.72 µM
LC50 [17]: > 100 µM
TGI [17]: 81.3 µM
GI50 [18]: 1.22 µM
LC50 [18]: > 100 µM
TGI [18]: 4.79 µM
GI50 [19]: 2.93 µM
TGI [19]: 27 µM
CC50 [19, 38]: > 100 µM
GI50 [20]: 11.2 µM
TGI [20]: 55.4 µM
CC50 [20, 38]: > 100 µM
GI50 [21]: 5.77 µM
TGI [21]: > 100 µM
CC50 [21, 38]: > 100 µM
GI50 [22]: 9.13 µM
TGI [22]: > 100 µM
CC50 [22, 38]: > 100 µM
GI50 [23]: 9.45 µM
TGI [23]: 59.3 µM
CC50 [23, 38]: > 100 µM
GI50 [24]: 3.63 µM
TGI [24]: 48.7 µM
CC50 [24, 38]: > 100 µM
GI50 [25]: 3.71 µM
TGI [25]: 29.3 µM
CC50 [25, 38]: > 100 µM
GI50 [26]: 1.38 µM
TGI [26]: 7.08 µM
CC50 [26, 38]: > 100 µM
growth at 10 µM [27]: 45.1%
growth at 10 µM [28]: 52%
growth at 10 µM [29]: 30.5%
growth at 10 µM [30]: 73.1%
growth at 10 µM [31]: 32.3%
GI50 [32]: 2.02 µM
TGI [32]: 25.4 µM
CC50 [32, 38]: > 100 µM
GI50 [33]: 2.69 µM
TGI [33]: 49.5 µM
CC50 [33, 38]: > 100 µM
GI50 [34]: 4.97 µM
TGI [34]: > 100 µM
CC50 [34, 38]: > 100 µM
GI50 [35]: 1.06 µM
TGI [35]: 7.07 µM
CC50 [35, 38]: > 100 µM
GI50 [36]: 8.41 µM
TGI [36]: > 100 µM
CC50 [36, 38]: > 100 µM
GI50 [37]: 25.4 µM
TGI [37]: > 100 µM
CC50 [37, 38]: > 100 µM
